This is an account of results in ChEMBL document CHEMBL3792381, “Amine-free melanin-concentrating hormone receptor 1 antagonists: Novel 1-(1H-benzimidazol-6-yl)pyridin-2(1H)-one derivatives and design to avoid CYP3A4 time-dependent inhibition” (Bioorg Med Chem, 2016).

One data set concerns the target Cytochrome P450 3A4 (Homo sapiens, UniProt P08684). Nature of the data set: Time dependent inhibition of CYP3A4 in human liver microsomes at 10 uM. The data set is classed as ADME. On the technique in general: Microsomes from liver hold many membrane-bound enzymes, among them those of drug oxidation.
Data set [1] has as its target T1, Melanin-concentrating hormone receptor 1 (Homo sapiens, UniProt Q99705). As to the kind of experiment: Displacement of [125I]-MCH(4 to 19) from human MCHR1 expressed in CHO cell membranes after 1 hr by liquid scintillation counting. The procedure, abridged: (§1)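 Membranes from CHO cells stably expressing human or rat MCHR1, prepared by homogenization and 100,000×g centrifugation, in 20 mM Tris-HCl pH 7.5 with 5 mM EDTA and protease inhibitors. Incubated with test compound and [125I]-MCH(4–19) for 1 h at room temperature. Filtered on PEI-treated GF/C filters and counted by scintillation. Nonspecific binding defined with cold MCH(1–19). IC50 from duplicate experiment.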
On the technique in general: Loss of bound radioactivity is the signal in a displacement assay; it reports binding, not function.

Data set [2] addresses Melanin-concentrating hormone receptor 1 (Rattus norvegicus, UniProt P97639). Nature of the data set: Displacement of [125I]-MCH(4-19) from rat MCHR1 expressed in CHO cell membranes after 1 hr by liquid scintillation counting. Summed up: as §1
A further data set concerns the target CYP3A4 (Homo sapiens, UniProt P08684). Nature of the data set: Time dependent inhibition of CYP3A4 in human liver microsomes assessed as conversion of testosterone to 6beta-hydroxytestosterone by measuring remaining activity at 30 uM by UPLC analysis in presence of NADPH generating system. The data set is classed as ADME. The following applies: read-out: Activity. The procedure, abridged: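 Single-point assay: test compound at 30 µM preincubated with human liver microsomes at 37 °C in phosphate buffer pH 7.4 with an NADPH-generating system. Residual CYP3A4 activity then measured as testosterone 6β-hydroxylation by UPLC. Percent remaining = activity with preincubation (% of DMSO control) over activity without preincubation; n = 2.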

Data set [3] in a line: Oral bioavailability in Sprague-Dawley rat plasma at 1 mg/kg administered through cassette dosing by LC/MS/MS analysis. The data set is classed as ADME, organism-based. Summed up: (§2)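 Male SD rats (eight weeks old), fed, cassette-dosed iv at 0.1 mg/kg or orally at 1 mg/kg as a suspension in 0.5% methylcellulose; n = 3. Plasma obtained by centrifugation of blood, deproteinized with acetonitrile, and measured by LC/MS/MS. AUC covers 0–8 h. Bioavailability, total clearance and Vss are derived from the iv and po data.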

In data set [4] the target is T1, Melanin-concentrating hormone receptor 1. Nature of the data set: Antagonist activity at human MCHR1 expressed in CHO cells assessed as change in MCH(4 to 19)-stimulated Ca2+ concentration by Ca2+ mobilization assay. The data set is classed as functional, cell-based. The procedure, abridged: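 CHO dhfr− cells stably transfected with human MCHR1 (clone 4), seeded at 20000 cells/well and cultured about 24 h. Loaded with Fluo4 calcium dye for 30 min at 37 °C. Test compound in 10 mM HEPES pH 7.4 buffer with 0.1% BSA added, then MCH(4–19) at 2 nM final. Fluorescence read every 2 s; inhibition rate (%) taken relative to ligand-alone and DMSO-alone wells.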

Data set [5] is described as follows: Total clearance in Sprague-Dawley rat plasma at 0.1 mg/kg, iv administered through cassette dosing by LC/MS/MS analysis. The data set is classed as ADME, organism-based. Summed up:
as §2

Data set [6] in a line: Volume of distribution in steady state in Sprague-Dawley rat plasma at 0.1 mg/kg, iv administered through cassette dosing by LC/MS/MS analysis. The data set is classed as ADME, organism-based. As to conditions: read-out: Vdss. Summed up: as §2
The nature of data set [7]: Cmax in Sprague-Dawley rat at 1 mg/kg, po administered through cassette dosing by LC/MS/MS analysis. The data set is classed as ADME, organism-based. Also on record: dose 1 mg/kg, route oral. As to conditions: in vivo. Summed up:
as §2

Data set [8] in a line: Tmax in Sprague-Dawley rat plasma at 1 mg/kg, po administered through cassette dosing by LC/MS/MS analysis. The data set is classed as ADME, organism-based. Summed up:
as §2

A short description of data set [9]: AUC( 0 to 8 hrs) Sprague-Dawley rat plasma at 1 mg/kg, po administered through cassette dosing by LC/MS/MS analysis. The data set is classed as ADME, organism-based. Also on record: dose 1 mg/kg, time < 8 hr, route oral. The procedure, abridged:
as §2

Data set [10] has as its system Rattus norvegicus. Nature of the data set: Anorectic effect in DIO-F344/Jcl rat assessed as inhibition of food intake at 3 mg/kg, po administered 2 hrs before onset of dark period for 2 days. The data set is classed as functional. Summed up: (§3)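 Male DIO-F344/Jcl rats, 45 weeks old, on high-fat diet from 5 weeks of age, singly housed on powdered high-fat diet and habituated to oral dosing with tap water. Grouped by day-0 food intake and body weight. Dosed orally once daily, suspended in 0.5% methylcellulose at 2 mL/kg, 2 h before dark onset, for 2 days; n = 6. Cumulative 2-day food intake is expressed relative to the vehicle group.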

In data set [11] the test system is Rattus norvegicus. Nature of the data set: Anorectic effect in DIO-F344/Jcl rat assessed as inhibition of food intake at 10 mg/kg, po administered 2 hrs before onset of dark period for 2 days. The data set is classed as functional. Also on record: scale not given: the % may be the effect or the level left. Summed up: as §3
The nature of data set [12]: Solubility of compound at pH 6.8. The data set is classed as physicochemical. As to conditions: buffer.
Data set [13] concerns Rattus norvegicus. As to the kind of experiment: Anorectic effect in DIO-F344/Jcl rat assessed as cumulative food intake at 1 mg/kg, po dosed for 2 weeks and measured every 2 or 3 days relative to vehicle control. The data set is classed as functional. The procedure, abridged:
(§4)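 Male DIO-F344 rats (41 weeks old), on high-fat diet D12451 from 5 weeks of age, singly housed, given powder high-fat diet, habituated to oral dosing with tap water, grouped by day-0 food intake and body weight. Oral gavage once daily, suspended in 0.5% methylcellulose at 2 mL/kg, 1–3 h before dark onset, for 2 weeks (n = 5 or 6). Body weight taken before dosing, expressed as % of initial. Food intake every 2 or 3 days. Vehicle-treated and sibutramine-treated groups included.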

In data set [14] the test system is Rattus norvegicus. As to the kind of experiment: Antiobesity activity in DIO-F344/Jcl rat assessed as reduction in body weight at 1 mg/kg, po dosed for 2 weeks and measured every 2 or 3 days relative to vehicle control. The data set is classed as functional. Further details: scale not given: the % may be the effect or the level left. The procedure, abridged: as §4

Values after ≈ are worked out from the molar mass of the structure shown. Active and inactive are the calls of the source. The rule behind the calls is not given here.

T1 sequence (Q99705 whole entry): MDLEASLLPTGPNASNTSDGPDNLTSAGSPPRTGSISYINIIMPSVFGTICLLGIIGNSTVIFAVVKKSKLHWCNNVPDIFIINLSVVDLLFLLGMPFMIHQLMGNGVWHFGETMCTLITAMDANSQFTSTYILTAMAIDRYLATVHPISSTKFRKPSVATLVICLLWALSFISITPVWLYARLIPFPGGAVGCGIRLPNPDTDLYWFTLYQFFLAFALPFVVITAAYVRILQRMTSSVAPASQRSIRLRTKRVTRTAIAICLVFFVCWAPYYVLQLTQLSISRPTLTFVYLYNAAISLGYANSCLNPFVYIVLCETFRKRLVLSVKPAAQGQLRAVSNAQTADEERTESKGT
Chain of Melanin-concentrating hormone receptor 1 (Rattus norvegicus, UniProt P97639) (P97639 whole entry): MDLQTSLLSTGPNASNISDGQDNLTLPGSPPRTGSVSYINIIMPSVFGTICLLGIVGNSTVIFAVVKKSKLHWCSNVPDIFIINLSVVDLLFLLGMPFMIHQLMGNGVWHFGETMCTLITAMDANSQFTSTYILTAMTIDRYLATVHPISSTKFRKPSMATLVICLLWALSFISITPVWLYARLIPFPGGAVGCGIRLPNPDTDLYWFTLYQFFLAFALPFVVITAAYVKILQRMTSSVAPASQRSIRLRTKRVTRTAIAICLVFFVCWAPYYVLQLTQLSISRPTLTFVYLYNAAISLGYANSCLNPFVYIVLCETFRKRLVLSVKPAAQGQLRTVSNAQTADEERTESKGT
Chain of CYP3A4 (P08684 whole entry): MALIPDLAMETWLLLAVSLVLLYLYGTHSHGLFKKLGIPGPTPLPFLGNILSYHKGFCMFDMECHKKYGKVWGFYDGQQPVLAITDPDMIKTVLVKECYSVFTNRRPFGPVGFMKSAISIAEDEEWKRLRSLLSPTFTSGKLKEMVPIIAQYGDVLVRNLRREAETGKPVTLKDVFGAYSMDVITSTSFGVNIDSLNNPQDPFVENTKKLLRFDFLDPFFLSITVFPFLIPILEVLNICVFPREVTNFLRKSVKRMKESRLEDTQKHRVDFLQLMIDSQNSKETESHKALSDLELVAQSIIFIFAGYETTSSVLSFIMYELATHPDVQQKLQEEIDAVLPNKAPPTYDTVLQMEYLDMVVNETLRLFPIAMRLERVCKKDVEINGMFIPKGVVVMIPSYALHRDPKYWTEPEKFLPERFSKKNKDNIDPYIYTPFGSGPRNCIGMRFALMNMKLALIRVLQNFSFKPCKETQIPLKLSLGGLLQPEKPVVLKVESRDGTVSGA
Chain of Cytochrome P450 3A4 (P08684 whole entry): as above

With `Cc1c(C2CC2)nc2ccc(-n3ccc(OCc4ccc(Cl)cc4)cc3=O)cn12`, the “inhibition (INH)” value at Cytochrome P450 3A4 was “Active”.

For the molecule `CCn1c(C2CC2)nc2ccc(-n3ccc(OCc4ccc(Cl)cc4)cc3=O)cc21`, the results for the IC50 in data set [1] and in [2] were 37 nM and 34 nM, respectively.

On to `Cn1c(C2CC2)nc2ccc(-n3ccc(OCc4ccc(F)cc4)cc3=O)cc21`, for which the IC50 in data set [1] worked out at 40 nM; in [2] it was 28 nM.

With `Cn1c(C2CCCC2)nc2ccc(-n3ccc(OCc4ccc(F)cc4)cc3=O)cc21`, the IC50 in data set [1] came to 600 nM; in data set [2] it was 460 nM.

`Cn1c(C2CC2)nc2ccc(-n3ccc(OCc4cccs4)cc3=O)cc21`: the IC50 in [1] is 76 nM; in data set [2] it was 120 nM.

On to `Cn1c(C2CC2)nc2ccc(-n3ccc(OCc4ccccc4Cl)cc3=O)cc21`, for which the figures for the IC50 in data set [1] and in [2] were 160 nM and 140 nM, respectively.

Take `Cn1c(C2CC2)nc2ccc(-n3ccc(OCc4cc(C(F)(F)F)cs4)cc3=O)cc21`: the IC50 came to 34 nM in data set [1] and 17 nM in data set [2]. The activity at 30 µM at CYP3A4 is 87%.

The molecule `Cc1c(C2CC2)nc2ccc(-n3ccc(OCc4ccc(Cl)cc4)cc3=O)nn12` yielded an IC50 in data set [1] of 380 nM.

With `Cn1c(C2CC2)nc2ccc(-n3ccc(OCc4ncc(Cl)cn4)cc3=O)cc21`, the IC50 in data set [1] was > 1000 nM; in data set [2] it was 900 nM.

As to `Cn1c(C2CC2)nc2ccc(-n3ccc(OCc4ccc(C(F)(F)F)s4)cc3=O)cc21`, in data set [3], the bioavailability was 57%. Besides, the figures for the IC50 in data set [4], in [1] and in data set [2] were 18 nM, 16 nM and 13 nM, respectively. This molecule had a clearance in [5] of 4.75 mL/min/kg. Moreover, the Vd in data set [6] was found to be 0.979 L/kg. Moreover, the highest level in [7] (Cmax) was 298 ng/mL. Besides, the time of peak concentration (Tmax) in data set [8] is 2.7 h. Besides, the AUC(0-t) at 8 h in data set [9] was 2020 ng·h/mL. The Activity entry with Rattus norvegicus [10] is “Active”. For the same molecule, the Activity with Rattus norvegicus [11] worked out at 20.3%. The solubility in [12] turned out to be 0.25 µg/mL (≈ 0.561 µM). The activity at 30 µM on CYP3A4 amounted to 97%.

`Cc1nc2ccc(-n3ccc(OCc4ccc(F)cc4)cc3=O)cc2n1C`: the IC50 in data set [1] is 77 nM; in [2], 65 nM.

As for `Cn1c(C2CC2)nc2ccc(-n3ccc(OCc4cccc(Cl)c4)cc3=O)cc21`, the IC50 in data set [1] is 100 nM; in data set [2] it was 72 nM.

In the case of `Cn1c(C2CC2)nc2ccc(-n3ccc(OCc4csc(Cl)c4)cc3=O)cc21`, the figures for the IC50 in [1] and in [2] were 14 nM and 9.3 nM, respectively. In addition, the activity at 30 µM at CYP3A4 worked out at 44%.

For the molecule `CCc1nc2ccc(-n3ccc(OCc4ccc(F)cc4)cc3=O)cc2n1C`, the results for the IC50 in data set [1] and in [2] were 48 nM and 38 nM, respectively.

For the molecule `Cn1c(C2CC2)nc2ccc(-n3ccc(OCc4cc(Cl)cs4)cc3=O)cc21`, the IC50 worked out at 17 nM in [1] and 18 nM in data set [2]. The activity at 30 µM at CYP3A4 was found to be 25%.

For the molecule `Cn1c(CC(C)(C)C)nc2ccc(-n3ccc(OCc4ccc(F)cc4)cc3=O)cc21`, the IC50 in [1] and in data set [2] was > 1000 nM each time.

For `CCCc1nc2ccc(-n3ccc(OCc4ccc(F)cc4)cc3=O)cc2n1C`, the figures for the IC50 in data set [1] and in data set [2] were 34 nM and 39 nM, respectively.

For the molecule `Cn1c(CC2CC2)nc2ccc(-n3ccc(OCc4ccc(F)cc4)cc3=O)cc21`, the IC50 was 90 nM in data set [1] and 140 nM in [2].

`CCCn1c(C2CC2)nc2ccc(-n3ccc(OCc4ccc(Cl)cc4)cc3=O)cc21`: the IC50 in data set [1] turned out to be 85 nM; in [2], 110 nM.

For `Cn1c(C2CC2)nc2ccc(-n3ccc(OCc4csc(C(F)(F)F)c4)cc3=O)cc21`, the IC50 in data set [1] stood at 41 nM; in data set [2] it was 29 nM. Besides, on CYP3A4, the activity at 30 µM was determined as 96%.

Turning to `Cn1c(C2CC2)nc2ccc(-n3ccc(OCc4ccc(Cl)cc4)cc3=O)cc21`, the IC50 came out at 35 nM in data set [1] and 21 nM in data set [2].

Regarding `CC(C)CC(N(C)C)C1(c2ccc(Cl)cc2)CCC1` (stereo not drawn) [SIBUTRAMINE], the Activity in the data set with Rattus norvegicus [13] is on record as 18.7%; with Rattus norvegicus [14], 3.1%.

On to `Cn1c(C2CCC2)nc2ccc(-n3ccc(OCc4ccc(F)cc4)cc3=O)cc21`, for which the IC50 in data set [1] worked out at 240 nM; in data set [2] it was 210 nM.

Molecule `Cc1c(C2CC2)nc2cnc(-n3ccc(OCc4ccc(Cl)cc4)cc3=O)cn12` had an IC50 in data set [1] of 44 nM.

Consider `Cn1c(C2CC2)nc2ccc(-n3ccc(OCc4ccsc4)cc3=O)cc21`, for which the IC50 in [1] turned out to be 28 nM; in [2], 29 nM. At CYP3A4, the activity at 30 µM was 74%.

Regarding `Cc1c(C2CC2)nc2ncc(-n3ccc(OCc4ccc(Cl)cc4)cc3=O)cn12`, in [1], the IC50 is > 1000 nM.

For the molecule `Cn1c(C2CC2)nc2ccc(-n3ccc(OCc4ccc(Cl)cn4)cc3=O)cc21`, the IC50 in [1] worked out at 73 nM; in [2], 47 nM.

As for `Cn1c(C2CC2)nc2ccc(-n3ccc(OCc4ccccc4)cc3=O)cc21`, the values for the IC50 in data set [1] and in data set [2] were 45 nM and 43 nM, respectively.

Usually IC50 stands for the concentration that gives 50% inhibition. The term bioavailability denotes the share of a dose that reaches the circulation, judged against a reference dose that is usually intravenous. A word on the clearance: it is the volume of plasma or blood freed of the substance per unit of time. A word on the Cmax: it is the highest concentration seen after dosing. Usually Tmax stands for the time at which the peak concentration occurs. A word on the AUC(0-t): it is the area under the concentration-time curve up to a stated or last time point. As usually defined, the solubility is how much of the substance goes into solution per volume.
